Experimental data published in ChEMBL document CHEMBL1145022, “Hydantoin-substituted 4,6-dichloroindole-2-carboxylic acids as ligands with high affinity for the glycine binding site of the NMDA receptor” (J Med Chem, 2003).
Active and inactive are the calls of the source. The rule behind the calls is not given here.

Tests used:
[1] = Partition coefficient (logP); assay type: physicochemical; conditions: octanol/water
In short: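 Potentiometric titration in n-octanol/water; each Log P value is the mean of at least three independent experiments.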

[2] = target: T1, Sodium channel alpha subunits; brain (Types I, II, III) (Rattus norvegicus) (UniProt P04775+P04774+P08104); test: Inhibition of [3H]batrachotoxin binding to rat brain sodium channels at 1 uM
[3] = target: T1, Sodium channel alpha subunits; brain (Types I, II, III) (Rattus norvegicus); test: Inhibition of [3H]batrachotoxin binding to rat brain sodium channels at 10 uM
[4] = target: T1, Sodium channel alpha subunits; brain (Types I, II, III) (Rattus norvegicus); test: Inhibition of [3H]batrachotoxin binding to rat brain sodium channels at 0.1 uM
[5] = target: T1, Sodium channel alpha subunits; brain (Types I, II, III) (Rattus norvegicus); test: Affinity for sodium channel site 2 up to 10 uM; Inactive; assay type: protein assay

T1 sequence (P04775 whole entry, looked up, other chains not shown): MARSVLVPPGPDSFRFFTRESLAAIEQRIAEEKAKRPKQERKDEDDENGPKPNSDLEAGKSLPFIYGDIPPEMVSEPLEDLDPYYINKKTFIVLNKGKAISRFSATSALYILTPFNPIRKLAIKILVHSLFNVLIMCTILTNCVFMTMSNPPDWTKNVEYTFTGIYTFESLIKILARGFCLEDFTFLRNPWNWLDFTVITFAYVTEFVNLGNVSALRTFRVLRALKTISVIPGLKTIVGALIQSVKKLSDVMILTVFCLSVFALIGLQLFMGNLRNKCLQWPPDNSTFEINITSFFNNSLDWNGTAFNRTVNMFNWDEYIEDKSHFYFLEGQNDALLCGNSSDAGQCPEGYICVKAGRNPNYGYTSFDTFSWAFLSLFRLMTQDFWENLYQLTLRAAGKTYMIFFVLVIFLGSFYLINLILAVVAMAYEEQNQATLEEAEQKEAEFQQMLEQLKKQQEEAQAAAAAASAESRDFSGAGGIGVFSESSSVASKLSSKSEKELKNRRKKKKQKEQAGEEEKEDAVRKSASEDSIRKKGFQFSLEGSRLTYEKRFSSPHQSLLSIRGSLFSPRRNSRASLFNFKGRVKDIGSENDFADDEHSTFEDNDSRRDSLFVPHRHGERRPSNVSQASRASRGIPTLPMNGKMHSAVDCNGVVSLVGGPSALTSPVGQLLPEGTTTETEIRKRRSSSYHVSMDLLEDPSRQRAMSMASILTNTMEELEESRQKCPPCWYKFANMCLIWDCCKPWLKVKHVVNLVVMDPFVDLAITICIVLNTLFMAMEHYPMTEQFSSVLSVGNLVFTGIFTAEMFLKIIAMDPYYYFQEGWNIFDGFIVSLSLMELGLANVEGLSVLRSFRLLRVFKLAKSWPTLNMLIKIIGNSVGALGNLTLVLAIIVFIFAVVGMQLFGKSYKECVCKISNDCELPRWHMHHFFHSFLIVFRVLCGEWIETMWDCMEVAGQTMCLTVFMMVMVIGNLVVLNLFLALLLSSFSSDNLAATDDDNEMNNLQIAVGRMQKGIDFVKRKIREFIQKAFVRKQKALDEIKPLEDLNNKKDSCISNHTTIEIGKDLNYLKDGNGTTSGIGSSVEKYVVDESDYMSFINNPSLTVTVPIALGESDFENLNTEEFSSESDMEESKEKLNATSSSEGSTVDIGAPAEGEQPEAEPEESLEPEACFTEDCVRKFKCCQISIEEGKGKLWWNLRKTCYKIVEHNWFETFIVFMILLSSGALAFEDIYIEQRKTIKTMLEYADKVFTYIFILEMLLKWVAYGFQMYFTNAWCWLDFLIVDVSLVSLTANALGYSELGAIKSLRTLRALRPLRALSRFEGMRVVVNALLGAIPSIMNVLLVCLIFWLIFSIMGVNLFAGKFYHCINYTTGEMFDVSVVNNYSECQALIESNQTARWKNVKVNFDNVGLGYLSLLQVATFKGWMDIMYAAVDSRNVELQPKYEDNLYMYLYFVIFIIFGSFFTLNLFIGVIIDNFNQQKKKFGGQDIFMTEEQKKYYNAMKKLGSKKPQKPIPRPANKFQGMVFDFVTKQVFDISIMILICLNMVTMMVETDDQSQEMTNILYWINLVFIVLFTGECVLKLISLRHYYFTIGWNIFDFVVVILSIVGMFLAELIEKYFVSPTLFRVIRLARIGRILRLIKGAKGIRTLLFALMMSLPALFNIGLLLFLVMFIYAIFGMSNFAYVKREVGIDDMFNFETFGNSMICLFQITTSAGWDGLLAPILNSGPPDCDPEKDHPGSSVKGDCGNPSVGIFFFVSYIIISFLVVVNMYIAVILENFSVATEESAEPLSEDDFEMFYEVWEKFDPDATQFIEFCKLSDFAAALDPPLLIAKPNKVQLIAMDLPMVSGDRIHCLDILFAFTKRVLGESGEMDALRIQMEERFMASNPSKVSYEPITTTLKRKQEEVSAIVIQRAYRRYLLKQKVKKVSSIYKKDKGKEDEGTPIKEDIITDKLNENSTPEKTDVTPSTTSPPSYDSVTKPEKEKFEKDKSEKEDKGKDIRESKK
T1 sequence (P08104 whole entry, looked up, other chains not shown): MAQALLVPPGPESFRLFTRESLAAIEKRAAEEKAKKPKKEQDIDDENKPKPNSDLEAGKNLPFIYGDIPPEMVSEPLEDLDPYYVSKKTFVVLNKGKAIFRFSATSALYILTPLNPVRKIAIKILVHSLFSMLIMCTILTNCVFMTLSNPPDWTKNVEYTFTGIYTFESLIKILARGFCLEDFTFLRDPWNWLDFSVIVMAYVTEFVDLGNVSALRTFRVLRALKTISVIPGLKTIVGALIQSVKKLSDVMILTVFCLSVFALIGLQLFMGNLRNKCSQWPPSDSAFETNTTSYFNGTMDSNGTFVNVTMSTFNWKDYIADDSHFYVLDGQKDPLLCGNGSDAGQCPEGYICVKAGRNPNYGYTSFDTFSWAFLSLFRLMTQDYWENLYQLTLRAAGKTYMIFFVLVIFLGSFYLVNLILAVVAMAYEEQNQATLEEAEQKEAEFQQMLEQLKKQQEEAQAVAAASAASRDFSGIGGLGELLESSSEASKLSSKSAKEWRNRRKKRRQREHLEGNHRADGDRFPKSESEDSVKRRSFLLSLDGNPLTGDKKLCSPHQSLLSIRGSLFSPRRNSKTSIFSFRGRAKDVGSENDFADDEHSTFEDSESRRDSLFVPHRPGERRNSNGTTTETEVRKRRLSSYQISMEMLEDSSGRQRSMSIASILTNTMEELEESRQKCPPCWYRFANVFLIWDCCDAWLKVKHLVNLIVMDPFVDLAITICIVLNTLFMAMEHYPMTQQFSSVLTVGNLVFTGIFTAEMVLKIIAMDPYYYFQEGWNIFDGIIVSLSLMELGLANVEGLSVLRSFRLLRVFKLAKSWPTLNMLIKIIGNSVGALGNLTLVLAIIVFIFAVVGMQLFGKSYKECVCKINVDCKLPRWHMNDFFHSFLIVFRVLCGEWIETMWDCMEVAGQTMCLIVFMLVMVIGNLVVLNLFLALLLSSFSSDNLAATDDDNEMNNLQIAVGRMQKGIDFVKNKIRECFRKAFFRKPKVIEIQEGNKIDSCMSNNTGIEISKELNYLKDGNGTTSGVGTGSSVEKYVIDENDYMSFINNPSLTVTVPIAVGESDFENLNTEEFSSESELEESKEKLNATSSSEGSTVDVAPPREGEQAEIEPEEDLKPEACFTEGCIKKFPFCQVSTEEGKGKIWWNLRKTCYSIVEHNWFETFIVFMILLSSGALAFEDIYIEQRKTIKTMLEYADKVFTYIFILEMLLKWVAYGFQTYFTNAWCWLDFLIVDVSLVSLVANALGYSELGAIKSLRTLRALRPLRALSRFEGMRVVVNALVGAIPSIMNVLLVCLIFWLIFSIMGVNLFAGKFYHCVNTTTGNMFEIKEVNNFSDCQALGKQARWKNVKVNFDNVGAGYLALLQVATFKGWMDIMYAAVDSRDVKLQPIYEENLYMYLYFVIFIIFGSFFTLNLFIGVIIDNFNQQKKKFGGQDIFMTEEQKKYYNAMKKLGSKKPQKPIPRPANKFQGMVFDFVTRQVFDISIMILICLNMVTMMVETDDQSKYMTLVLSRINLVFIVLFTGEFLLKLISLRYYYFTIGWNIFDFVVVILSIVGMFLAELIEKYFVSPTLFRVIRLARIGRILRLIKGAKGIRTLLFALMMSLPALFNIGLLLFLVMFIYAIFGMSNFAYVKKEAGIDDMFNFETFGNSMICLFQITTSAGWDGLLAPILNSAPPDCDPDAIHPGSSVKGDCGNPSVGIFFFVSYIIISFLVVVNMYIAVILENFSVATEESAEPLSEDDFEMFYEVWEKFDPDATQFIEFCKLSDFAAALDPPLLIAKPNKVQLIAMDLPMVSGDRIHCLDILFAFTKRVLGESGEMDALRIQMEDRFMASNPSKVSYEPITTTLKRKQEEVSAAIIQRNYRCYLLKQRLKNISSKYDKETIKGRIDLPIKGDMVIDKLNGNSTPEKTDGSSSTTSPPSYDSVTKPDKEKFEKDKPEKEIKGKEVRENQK

Compound	logP [1]	other results
O=C(O)c1[nH]c2cc(Cl)cc(Cl)c2c1CNS(=O)(=O)c1ccccc1	3.1	–
CC(C)C1C(=O)N(c2ccccc2)C(=O)N1Cc1c(C(=O)O)[nH]c2cc(Cl)cc(Cl)c12 (stereo not drawn)	–	inhibition [2]: 8%; inhibition [3]: 29%; inhibition [4]: 11%
O=C(O)c1[nH]c2cc(Cl)cc(Cl)c2c1CN1CC(=O)N(c2ccccc2)C1=O	2.16	IA [5]: inactive

More lines, main results first:

logP [1]	Compound	other results
2.36	O=C(NCc1c(C(=O)O)[nH]c2cc(Cl)cc(Cl)c12)c1ccccc1	–
2.83	O=C(NCc1c(C(=O)O)[nH]c2cc(Cl)cc(Cl)c12)Nc1ccccc1	–
